# Test results from ChEMBL document CHEMBL1147128, “Development of molecular probes for second-site screening and design of protein tyrosine phosphatase inhibitors” (J Med Chem, 2007).
# Tests used:
# [1] = biological target: T1, Tyrosine-protein phosphatase non-receptor type 7 (Homo sapiens, UniProt P35236); experiment: Inhibition of HePTP
# T1 sequence (P35236 whole entry): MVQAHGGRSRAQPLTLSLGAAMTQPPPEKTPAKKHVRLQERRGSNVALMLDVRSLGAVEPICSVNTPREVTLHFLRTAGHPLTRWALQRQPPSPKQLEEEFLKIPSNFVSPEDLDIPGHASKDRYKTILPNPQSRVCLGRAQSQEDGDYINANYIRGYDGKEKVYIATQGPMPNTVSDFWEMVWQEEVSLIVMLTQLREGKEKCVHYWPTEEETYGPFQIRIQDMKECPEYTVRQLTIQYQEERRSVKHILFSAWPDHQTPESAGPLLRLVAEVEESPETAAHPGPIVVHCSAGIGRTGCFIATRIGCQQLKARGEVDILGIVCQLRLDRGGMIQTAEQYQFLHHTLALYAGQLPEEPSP
# Procedure, shortened: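 pNPP was held at its Km of 2.5 mM for HePTP. Assay at 30°C in 0.15 M Bis-Tris pH 6.0 (ionic strength 150 mM, NaCl), 1.0 mM DTT, 5% DMSO final. Compound (0.0128–1000 μM) and enzyme were preincubated 10 min at RT, then reacted 20 min with substrate. NaOH quench, A405 minus the no-enzyme blank. IC50 fit to Vi/V0 = IC50/(IC50+[I]).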
# [2] = biological target: T2, Receptor-type tyrosine-protein phosphatase C (Homo sapiens, UniProt P08575); experiment: Inhibition of CD45
# T2 sequence (P08575 whole entry): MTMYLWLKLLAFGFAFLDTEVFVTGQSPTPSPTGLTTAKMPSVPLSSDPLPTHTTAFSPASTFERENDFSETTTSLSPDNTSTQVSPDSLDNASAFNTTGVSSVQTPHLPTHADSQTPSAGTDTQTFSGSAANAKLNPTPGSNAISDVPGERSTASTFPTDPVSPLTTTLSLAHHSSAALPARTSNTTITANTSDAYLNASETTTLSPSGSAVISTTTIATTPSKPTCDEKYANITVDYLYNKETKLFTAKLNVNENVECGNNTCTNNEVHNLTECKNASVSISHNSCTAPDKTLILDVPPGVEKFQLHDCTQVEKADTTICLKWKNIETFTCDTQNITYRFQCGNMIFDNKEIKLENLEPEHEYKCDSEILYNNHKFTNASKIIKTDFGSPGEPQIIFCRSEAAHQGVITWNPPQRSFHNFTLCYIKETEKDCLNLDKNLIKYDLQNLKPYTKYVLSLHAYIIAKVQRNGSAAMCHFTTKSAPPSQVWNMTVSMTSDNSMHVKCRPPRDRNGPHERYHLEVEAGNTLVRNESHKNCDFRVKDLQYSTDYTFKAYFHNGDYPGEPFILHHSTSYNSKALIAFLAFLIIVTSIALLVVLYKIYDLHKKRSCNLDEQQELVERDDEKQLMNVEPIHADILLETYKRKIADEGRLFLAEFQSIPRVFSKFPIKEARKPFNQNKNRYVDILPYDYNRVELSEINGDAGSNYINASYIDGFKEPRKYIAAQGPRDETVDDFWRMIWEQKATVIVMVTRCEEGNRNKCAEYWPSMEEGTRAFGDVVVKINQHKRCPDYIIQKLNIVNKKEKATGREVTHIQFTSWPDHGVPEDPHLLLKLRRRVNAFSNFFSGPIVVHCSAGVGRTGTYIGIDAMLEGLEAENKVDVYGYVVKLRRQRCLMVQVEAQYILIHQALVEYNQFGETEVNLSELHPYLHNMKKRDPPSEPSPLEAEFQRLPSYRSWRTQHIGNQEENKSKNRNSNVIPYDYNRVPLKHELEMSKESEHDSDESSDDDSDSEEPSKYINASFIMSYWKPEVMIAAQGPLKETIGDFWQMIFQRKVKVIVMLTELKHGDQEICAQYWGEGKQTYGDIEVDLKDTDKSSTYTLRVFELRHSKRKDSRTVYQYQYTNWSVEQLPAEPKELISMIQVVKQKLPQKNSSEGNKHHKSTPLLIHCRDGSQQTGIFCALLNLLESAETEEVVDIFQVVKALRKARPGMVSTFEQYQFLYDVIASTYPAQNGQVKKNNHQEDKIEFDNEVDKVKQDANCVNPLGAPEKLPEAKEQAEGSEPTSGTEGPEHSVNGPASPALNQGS
# Procedure, shortened: (§1)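 Hydrolysis of pNPP at its Km (1 mM) was measured at 30°C in 0.15 M Bis-Tris pH 6.0, ionic strength 150 mM with NaCl, 1.0 mM DTT, 5% DMSO final. Enzyme and compound (0.0128–1000 μM, 5-fold steps) were preincubated 10 min at room temperature, then reacted 20 min. The reaction was quenched with 1 M NaOH and read at 405 nm, with the no-enzyme background subtracted. IC50 came from the fit Vi/V0 = IC50/(IC50+[I]).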
# [3] = biological target: T3, Tyrosine-protein phosphatase non-receptor type 2 (Homo sapiens, UniProt P17706); experiment: Inhibition of TCPTP; procedure, shortened: as §1
# T3 sequence (P17706 whole entry): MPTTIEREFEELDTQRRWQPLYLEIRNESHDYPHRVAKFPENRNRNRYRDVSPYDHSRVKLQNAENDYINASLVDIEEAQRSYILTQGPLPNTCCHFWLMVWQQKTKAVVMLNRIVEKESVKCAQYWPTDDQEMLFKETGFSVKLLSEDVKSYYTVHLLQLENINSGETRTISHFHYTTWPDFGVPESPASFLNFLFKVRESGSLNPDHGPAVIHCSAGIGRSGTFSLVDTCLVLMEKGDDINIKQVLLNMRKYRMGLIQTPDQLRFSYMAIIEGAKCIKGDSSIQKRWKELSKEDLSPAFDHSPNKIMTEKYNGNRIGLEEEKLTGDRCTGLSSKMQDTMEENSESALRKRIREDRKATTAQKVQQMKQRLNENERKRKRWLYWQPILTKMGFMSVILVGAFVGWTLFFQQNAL
# [4] = biological target: Dual specificity protein phosphatase 3 (Homo sapiens, UniProt P51452); experiment: Inhibition of VHR
# Procedure, shortened: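 VHR was assayed with pNPP at its Km of 1.5 mM, at 30°C in 0.15 M Bis-Tris pH 6.0 (150 mM ionic strength, NaCl), 1.0 mM DTT, 5% DMSO final. Eight compound concentrations from 0.0128 to 1000 μM were preincubated 10 min at RT, then reacted 20 min. NaOH quench, read at 405 nm with the enzyme-free blank corrected. IC50 from Vi/V0 = IC50/(IC50+[I]).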
# [5] = Inhibition of Yersinia pestis YopH expressed in Escherichia coli
# Procedure, shortened: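 GST-YopH was purified on glutathione-Sepharose and dialysed into 30 mM Tris, 150 mM NaCl, then with 1 mM DTT. Assayed with pNPP at Km (1 mM), 30°C, 0.15 M Bis-Tris pH 6.0, 1.0 mM DTT, 5% DMSO final. Compound (0.0128–1000 μM) was preincubated 10 min at RT, then reacted 20 min. NaOH quench, A405 with the no-enzyme blank subtracted, IC50 by the hyperbolic fit.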
# [6] = biological target: T4, Tyrosine-protein phosphatase non-receptor type 1 (Homo sapiens, UniProt P18031); experiment: Inhibition of PTP1B; procedure, shortened: as §1
# T4 sequence (P18031 whole entry): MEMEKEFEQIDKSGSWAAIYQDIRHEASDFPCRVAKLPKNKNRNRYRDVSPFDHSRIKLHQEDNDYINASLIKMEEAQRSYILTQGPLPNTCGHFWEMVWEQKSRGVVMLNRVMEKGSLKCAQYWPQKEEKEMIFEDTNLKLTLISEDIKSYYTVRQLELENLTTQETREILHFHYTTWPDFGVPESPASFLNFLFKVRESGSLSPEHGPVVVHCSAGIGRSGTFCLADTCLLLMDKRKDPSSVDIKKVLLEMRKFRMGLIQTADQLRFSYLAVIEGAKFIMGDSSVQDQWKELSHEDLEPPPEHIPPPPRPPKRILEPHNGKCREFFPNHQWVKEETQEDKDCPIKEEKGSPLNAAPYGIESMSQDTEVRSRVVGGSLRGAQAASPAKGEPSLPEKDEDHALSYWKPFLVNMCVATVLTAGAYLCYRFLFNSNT
# Sequence of Dual specificity protein phosphatase 3 (P51452 whole entry): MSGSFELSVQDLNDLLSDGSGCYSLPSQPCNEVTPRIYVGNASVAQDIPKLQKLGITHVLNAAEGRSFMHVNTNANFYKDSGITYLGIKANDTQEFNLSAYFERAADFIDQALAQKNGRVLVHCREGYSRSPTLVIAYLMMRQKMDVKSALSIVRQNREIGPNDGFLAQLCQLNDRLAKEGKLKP
Compound,IC50 [1] [µM],IC50 [2] [µM],IC50 [3] [µM],IC50 [4] [µM],IC50 [5] [µM],IC50 [6] [µM]
CC1(C)CC(NC(=O)/C=C/c2ccc(-c3ccc([N+](=O)[O-])cc3)o2)CC(C)(C)N1[O],> 1000,> 1000,> 1000,1000,47,> 1000
CC1(C)CC(NC(=O)/C=C/c2ccc(-c3ccc(O)c(C(=O)O)c3)o2)CC(C)(C)N1[O],7.5,14,14,12,3,24
CC1(C)CC(NC(=O)CCCC(=O)Nc2ccc(O)c(C(=O)O)c2)CC(C)(C)N1[O],> 1000,> 1000,> 1000,1000,336,> 1000
COC(=O)c1cc(-c2ccc(CNC3CC(C)(C)N([O])C(C)(C)C3)o2)ccc1O,> 1000,> 1000,> 1000,850,> 1000,> 1000
CC1(C)CC(NC(=O)/C=C/c2ccc(-c3cccc([N+](=O)[O-])c3)o2)CC(C)(C)N1[O],211,> 1000,260,200,46,1000
CC1(C)CC(NCc2ccc(-c3ccc(O)c(C(=O)O)c3)o2)CC(C)(C)N1[O],> 1000,> 1000,685,241,50,> 1000
COC(=O)c1cc(NC(=O)CCCC(=O)NC2CC(C)(C)N([O])C(C)(C)C2)ccc1O,> 1000,> 1000,> 1000,> 1000,> 1000,> 1000
